Measured values: ChEMBL document CHEMBL3286193, “Discovery of a series of 2,5-diaminopyrimidine covalent irreversible inhibitors of Bruton's tyrosine kinase with in vivo antitumor activity” (J Med Chem, 2014)
pIC50: −log10 of the molar value. Active and inactive are the calls of the source. The calls are words filed in the database; no cut-off is given here.

Experiments:
Homo sapiens = species on record: Homo sapiens; assay: Inhibition of VEGFR (unknown origin) at 0.5 uM by [33P]-ATP filter binding assay
Procedure, shortened: (§1)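 Kinase panel of 18 enzymes; inhibition tested at 0.5 μM. Values are means of duplicates.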

[1] = target: Receptor tyrosine-protein kinase erbB-2 (Homo sapiens, UniProt P04626); assay: Inhibition of HER2 (unknown origin) after 1 hr by HTRF assay
Procedure, shortened: (§2)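 Recombinant kinases tested by HTRF KinEase protocol. Enzyme preincubated with inhibitor for a fixed 10 min. IC50 values are means of duplicates.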

[2] = target: Tyrosine-protein kinase Blk (Homo sapiens, UniProt P51451); assay: Inhibition of Blk (unknown origin) after 1 hr by HTRF assay; procedure, shortened: as §2
[3] = target: Epidermal growth factor receptor (Homo sapiens, UniProt P00533); assay: Inhibition of EGFR (unknown origin) after 1 hr by HTRF assay
Chain of Epidermal growth factor receptor (P00533 whole entry): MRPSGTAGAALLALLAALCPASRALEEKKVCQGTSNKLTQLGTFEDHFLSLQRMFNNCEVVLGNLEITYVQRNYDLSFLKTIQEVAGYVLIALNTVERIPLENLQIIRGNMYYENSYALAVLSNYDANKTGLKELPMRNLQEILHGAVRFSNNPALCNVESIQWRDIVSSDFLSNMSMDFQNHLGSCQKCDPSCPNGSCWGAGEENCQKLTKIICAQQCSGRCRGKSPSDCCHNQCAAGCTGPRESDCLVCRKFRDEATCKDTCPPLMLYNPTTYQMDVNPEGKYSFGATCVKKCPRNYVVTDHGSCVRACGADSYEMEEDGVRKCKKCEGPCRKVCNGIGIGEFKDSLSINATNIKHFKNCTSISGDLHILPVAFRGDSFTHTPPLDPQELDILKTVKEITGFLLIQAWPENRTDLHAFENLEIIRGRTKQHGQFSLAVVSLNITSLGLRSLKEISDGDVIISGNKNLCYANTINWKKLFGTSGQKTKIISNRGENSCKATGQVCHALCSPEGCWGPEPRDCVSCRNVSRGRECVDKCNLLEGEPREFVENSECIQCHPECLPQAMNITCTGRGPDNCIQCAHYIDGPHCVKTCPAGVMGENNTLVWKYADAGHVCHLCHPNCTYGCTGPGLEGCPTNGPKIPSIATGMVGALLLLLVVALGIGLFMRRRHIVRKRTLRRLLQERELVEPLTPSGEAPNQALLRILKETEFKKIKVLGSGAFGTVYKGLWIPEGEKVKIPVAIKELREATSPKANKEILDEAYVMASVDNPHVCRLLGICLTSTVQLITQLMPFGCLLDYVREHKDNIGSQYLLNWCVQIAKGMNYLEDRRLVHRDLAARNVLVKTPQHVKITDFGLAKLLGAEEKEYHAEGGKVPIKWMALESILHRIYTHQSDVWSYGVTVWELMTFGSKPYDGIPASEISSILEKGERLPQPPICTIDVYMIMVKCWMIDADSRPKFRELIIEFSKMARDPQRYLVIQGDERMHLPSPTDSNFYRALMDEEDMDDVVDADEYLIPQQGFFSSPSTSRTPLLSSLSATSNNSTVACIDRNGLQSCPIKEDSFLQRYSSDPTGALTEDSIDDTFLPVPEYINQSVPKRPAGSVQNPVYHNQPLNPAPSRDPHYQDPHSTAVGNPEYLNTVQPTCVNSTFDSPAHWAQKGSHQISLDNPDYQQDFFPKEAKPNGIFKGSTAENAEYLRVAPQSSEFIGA
Procedure, shortened: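 Commercial recombinant kinase, assayed in the HTRF KinEase format following the kit protocol. Enzyme and inhibitor were preincubated for a fixed 10 min before the reaction.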

[4] = target: T1, Receptor tyrosine-protein kinase erbB-4 (Homo sapiens, UniProt Q15303); assay: Inhibition of HER4 (unknown origin) after 1 hr by HTRF assay; procedure, shortened: as §2
T1 sequence (Q15303 whole entry): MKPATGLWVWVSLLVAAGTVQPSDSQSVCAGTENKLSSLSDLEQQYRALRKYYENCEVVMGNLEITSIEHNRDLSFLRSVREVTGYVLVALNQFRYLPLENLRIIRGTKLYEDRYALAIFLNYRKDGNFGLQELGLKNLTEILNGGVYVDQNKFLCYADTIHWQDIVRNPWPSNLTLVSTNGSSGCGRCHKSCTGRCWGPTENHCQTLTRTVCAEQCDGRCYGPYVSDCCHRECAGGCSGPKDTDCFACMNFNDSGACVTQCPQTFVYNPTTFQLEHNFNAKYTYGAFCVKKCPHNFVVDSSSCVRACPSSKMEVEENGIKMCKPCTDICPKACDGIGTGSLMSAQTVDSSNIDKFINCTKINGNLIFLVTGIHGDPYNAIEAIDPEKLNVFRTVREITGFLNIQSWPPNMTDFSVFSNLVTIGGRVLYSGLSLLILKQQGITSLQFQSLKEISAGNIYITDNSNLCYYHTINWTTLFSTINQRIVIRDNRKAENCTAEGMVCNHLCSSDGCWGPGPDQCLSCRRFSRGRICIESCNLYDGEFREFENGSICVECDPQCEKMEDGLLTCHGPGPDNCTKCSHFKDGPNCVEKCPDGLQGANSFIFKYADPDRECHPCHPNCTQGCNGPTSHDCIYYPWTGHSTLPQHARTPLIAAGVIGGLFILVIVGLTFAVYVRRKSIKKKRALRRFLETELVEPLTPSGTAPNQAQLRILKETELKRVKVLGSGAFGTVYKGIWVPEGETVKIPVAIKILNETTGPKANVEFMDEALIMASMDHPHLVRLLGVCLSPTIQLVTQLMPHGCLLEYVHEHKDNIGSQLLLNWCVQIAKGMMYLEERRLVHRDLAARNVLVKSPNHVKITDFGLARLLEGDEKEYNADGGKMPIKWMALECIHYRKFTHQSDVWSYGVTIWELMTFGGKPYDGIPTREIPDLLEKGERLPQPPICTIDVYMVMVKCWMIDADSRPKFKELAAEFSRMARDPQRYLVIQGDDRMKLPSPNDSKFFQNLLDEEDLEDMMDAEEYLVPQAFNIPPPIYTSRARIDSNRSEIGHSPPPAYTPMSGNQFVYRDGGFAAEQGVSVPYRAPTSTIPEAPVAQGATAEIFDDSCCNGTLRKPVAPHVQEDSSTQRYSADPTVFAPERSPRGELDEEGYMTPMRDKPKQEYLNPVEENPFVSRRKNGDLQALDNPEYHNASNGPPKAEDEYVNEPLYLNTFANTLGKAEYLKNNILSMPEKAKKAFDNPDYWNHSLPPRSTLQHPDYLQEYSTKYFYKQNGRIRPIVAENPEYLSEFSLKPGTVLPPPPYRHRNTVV

[5] = target: Tyrosine-protein kinase ITK/TSK (Homo sapiens, UniProt Q08881); assay: Inhibition of Itk (unknown origin) after 1 hr by HTRF assay; procedure, shortened: as §2
[6] = target: Tyrosine-protein kinase JAK3 (Homo sapiens, UniProt P52333); assay: Inhibition of Jak3 (unknown origin) after 1 hr by HTRF assay; procedure, shortened: as §2
Chain of Tyrosine-protein kinase JAK3 (P52333 whole entry, the tested form may be a part): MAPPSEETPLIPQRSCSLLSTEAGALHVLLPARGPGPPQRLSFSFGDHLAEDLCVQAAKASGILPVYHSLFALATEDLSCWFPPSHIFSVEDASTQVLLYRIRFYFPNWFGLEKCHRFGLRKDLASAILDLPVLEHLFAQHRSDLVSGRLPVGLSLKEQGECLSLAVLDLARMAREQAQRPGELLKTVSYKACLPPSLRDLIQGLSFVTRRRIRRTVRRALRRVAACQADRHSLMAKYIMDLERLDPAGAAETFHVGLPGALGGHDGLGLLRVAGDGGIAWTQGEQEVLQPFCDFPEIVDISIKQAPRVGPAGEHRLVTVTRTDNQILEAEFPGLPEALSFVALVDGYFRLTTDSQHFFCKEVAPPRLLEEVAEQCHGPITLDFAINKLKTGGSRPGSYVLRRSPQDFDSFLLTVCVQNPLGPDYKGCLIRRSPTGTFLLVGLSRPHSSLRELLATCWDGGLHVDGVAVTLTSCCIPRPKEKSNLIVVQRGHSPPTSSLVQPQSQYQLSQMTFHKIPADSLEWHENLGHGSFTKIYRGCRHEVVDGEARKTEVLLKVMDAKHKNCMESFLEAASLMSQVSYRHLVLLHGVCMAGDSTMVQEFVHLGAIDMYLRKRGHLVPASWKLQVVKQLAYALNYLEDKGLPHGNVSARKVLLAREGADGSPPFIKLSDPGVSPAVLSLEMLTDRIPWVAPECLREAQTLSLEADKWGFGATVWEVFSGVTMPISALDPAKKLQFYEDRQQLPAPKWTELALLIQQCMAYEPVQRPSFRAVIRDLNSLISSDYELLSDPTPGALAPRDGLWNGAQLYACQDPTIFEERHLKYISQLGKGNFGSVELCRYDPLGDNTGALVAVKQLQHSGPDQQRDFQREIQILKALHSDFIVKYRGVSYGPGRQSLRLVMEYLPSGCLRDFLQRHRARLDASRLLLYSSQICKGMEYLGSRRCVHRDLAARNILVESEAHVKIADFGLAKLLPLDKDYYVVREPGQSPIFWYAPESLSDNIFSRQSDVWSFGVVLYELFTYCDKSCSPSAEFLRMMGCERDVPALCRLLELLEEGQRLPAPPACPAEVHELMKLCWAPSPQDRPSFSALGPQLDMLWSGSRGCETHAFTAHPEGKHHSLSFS

[7] = target: T2, Tyrosine-protein kinase BTK (Homo sapiens, UniProt Q06187); assay: Binding affinity to Btk kinase domain (387 to 659) (unknown origin) assessed as compound-protein covalent adduct formation at Cys481 residue at 1:3 protein to compound molar ratio incubated for 3 hrs at 0 degC followed by overnight incubation with trypsin at 37 degC by LC-MS analysis
T2 sequence (Q06187 whole entry, the tested form may be a part): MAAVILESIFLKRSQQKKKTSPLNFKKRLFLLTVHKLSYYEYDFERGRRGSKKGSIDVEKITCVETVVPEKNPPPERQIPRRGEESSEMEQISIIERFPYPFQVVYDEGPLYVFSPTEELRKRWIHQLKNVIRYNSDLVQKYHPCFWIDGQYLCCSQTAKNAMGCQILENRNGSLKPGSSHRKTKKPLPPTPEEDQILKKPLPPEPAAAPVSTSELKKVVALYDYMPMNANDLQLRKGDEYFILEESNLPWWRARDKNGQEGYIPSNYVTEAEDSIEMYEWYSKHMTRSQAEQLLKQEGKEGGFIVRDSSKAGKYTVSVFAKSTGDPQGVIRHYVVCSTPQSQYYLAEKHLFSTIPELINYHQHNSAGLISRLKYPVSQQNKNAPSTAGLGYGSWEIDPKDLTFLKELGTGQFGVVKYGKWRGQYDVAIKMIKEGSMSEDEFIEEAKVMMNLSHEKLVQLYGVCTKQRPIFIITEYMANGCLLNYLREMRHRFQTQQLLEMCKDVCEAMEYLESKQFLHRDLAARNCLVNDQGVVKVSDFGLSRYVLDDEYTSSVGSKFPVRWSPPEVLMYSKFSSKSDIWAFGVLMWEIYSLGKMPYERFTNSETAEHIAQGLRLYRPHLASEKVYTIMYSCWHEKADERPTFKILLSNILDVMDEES
Procedure, shortened: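 Covalent Btk kinase-domain adduct digested with trypsin. Resulting peptide fragments analyzed by mass spectrometry to locate the modified residue.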

[8] = target: T2, Tyrosine-protein kinase BTK; assay: Irreversible inhibition of Btk phosphorylation at Tyr551 in human Ramos cells at 1 uM incubated for 1 hr followed by compound washout with fresh media measured after 2 hrs by Western blot analysis; type: cell-based
Procedure, shortened: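 Ramos cells (5 × 10⁵) seeded overnight, treated with compound 1 h, then washed out with fresh media for 2 h. Cells stimulated with goat anti-human IgM for 3−5 min, lysed by boiling in SDS buffer, and Btk Tyr551 phosphorylation assessed by Western blot.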

JVM-3 = assay: Cytotoxicity against human JVM-3 cells assessed as growth inhibition at 1 to 10 uM after 72 hrs by CellTiter-Glo luminescent cell viability assay; type: functional, cell-based
RL = assay: Cytotoxicity against human RL cells assessed as growth inhibition at 1 to 10 uM after 72 hrs by CellTiter-Glo luminescent cell viability assay; type: functional, cell-based
SU-DHL10 = assay: Cytotoxicity against human SU-DHL10 cells assessed as growth inhibition at 1 to 10 uM after 72 hrs by CellTiter-Glo luminescent cell viability assay; type: functional, cell-based
WSU-DLCL2 = assay: Cytotoxicity against human WSU-DLCL2 cells assessed as growth inhibition at 1 to 10 uM after 72 hrs by CellTiter-Glo luminescent cell viability assay; type: functional, cell-based
WSU-NHL = assay: Cytotoxicity against human WSU-NHL cells assessed as growth inhibition after 72 hrs by CellTiter-Glo luminescent cell viability assay; type: functional
Procedure, shortened: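 Lymphoma cells seeded at 5000 cells/well, incubated 24 h, then exposed to compounds for 72 h. Viability read by CellTiter-Glo luminescence. GI50 from dose−response curves, mean of two or three independent experiments in triplicate.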

[9] = Clearance in mouse liver microsomes by LC-MS/MS analysis; type: ADME; conditions: read-out: CLH
Procedure, shortened: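 Liver microsomes incubated with compound and NADPH at 37 °C. Samples taken at several time points, centrifuged, and supernatants analyzed by LC−MS/MS. t1/2 and CL calculated by first-order kinetics. Testosterone, propranolol and clozapine served as positive controls.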

[10] = Volume of distribution at steady state in ICR mouse at 1 mg/kg, iv by LC-MS analysis; type: ADME, organism-based; design: dose 1 mg/kg, route intravenous; conditions: in vivo, read-out: Vdss
Procedure, shortened: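 ICR mice (n = 3) given a single intravenous injection at 1 mg/kg. Blood sampled at various time points and analyzed by LC−MS to derive t1/2, CL and Vss.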

[11] = Plasma concentration in CB17 SCID mouse xenografted with human DOHH2 cells at 20 mg/kg, iv qd administered for 14 days measured at 24 hrs post last dose; type: ADME, organism-based, DOHH-2; design: dose 20 mg/kg, route intravenous
Procedure, shortened: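 Same DoHH2 xenograft study in female CB17/SCID mice, tail-vein dosing once daily for 14 days. Plasma compound concentrations determined at 2 and 24 h after the last administration.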

DOHH-2 = assay: Antitumor activity against human DOHH2 cells xenografted in iv dosed CB17 SCID mouse assessed as tumor growth inhibition administered as qd for 14 days measured over 14 days of compound treatment; type: functional, organism-based
[12] = target: T1, Receptor tyrosine-protein kinase erbB-4; assay: Inhibition of HER4 (unknown origin) at 0.5 uM by [33P]-ATP filter binding assay; procedure, shortened: as §1
[13] = target: Tyrosine-protein kinase Lck (Homo sapiens) (UniProt P06239); assay: Inhibition of Lck (unknown origin) at 0.5 uM by [33P]-ATP filter binding assay; procedure, shortened: as §1
Chain of Tyrosine-protein kinase Lck (Homo sapiens) (P06239 2-509 limits assumed): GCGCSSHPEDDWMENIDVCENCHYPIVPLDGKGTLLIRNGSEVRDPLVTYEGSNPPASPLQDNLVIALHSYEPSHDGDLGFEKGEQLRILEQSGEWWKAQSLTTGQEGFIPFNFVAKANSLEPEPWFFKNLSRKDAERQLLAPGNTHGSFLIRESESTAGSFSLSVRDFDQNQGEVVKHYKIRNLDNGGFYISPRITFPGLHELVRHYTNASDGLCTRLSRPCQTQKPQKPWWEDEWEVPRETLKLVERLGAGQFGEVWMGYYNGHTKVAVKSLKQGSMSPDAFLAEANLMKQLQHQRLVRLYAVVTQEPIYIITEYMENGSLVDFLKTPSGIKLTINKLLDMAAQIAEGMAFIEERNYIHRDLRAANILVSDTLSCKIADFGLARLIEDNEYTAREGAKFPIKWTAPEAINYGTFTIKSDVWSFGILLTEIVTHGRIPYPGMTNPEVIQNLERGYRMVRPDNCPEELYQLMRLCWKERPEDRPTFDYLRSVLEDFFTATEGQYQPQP

inhibition (Homo sapiens): Active | pIC50 [1]: 7.72 | pIC50 [2]: 8.57 | pIC50 [3]: 7.96 | pIC50 [4]: 8.26 | pIC50 [5]: < 4.52 | pIC50 [6]: 5.57 | Activity [7]: Active | inhibition [8]: Active | microsomal CLint [9]: 25.7 µL/min/mg | Vd [10]: 0.2 L/kg | concentration at 24 h [11]: 13 ng/mL | inhibition [12]: Active | inhibition [13]: Active
Compound: C=CC(=O)Nc1cccc(Nc2ncc(NC(=O)c3cc(NC(=O)c4cccc(C(F)(F)F)c4)ccc3C)cn2)c1
growth inhibition (GI) (JVM-3): Active | growth inhibition (GI) (RL): Active | growth inhibition (GI) (SU-DHL10): Active | growth inhibition (GI) (WSU-DLCL2): Active | GI50 (WSU-NHL): 0.031 µM | growth inhibition (GI) (DOHH-2): Dose-dependent effect
